Test results as given in ChEMBL document CHEMBL1122158, “Agents with potential specificity against melanotic melanoma” (1982).

Legend:
KB = test: In vitro effective dose that causes 50% inhibition of growth of KB cell line - human epidermoid carcinoma of the nasopharynx; format: functional; conditions: read-out: ED50 (the source's name)
PS = test: In vitro effective dose that causes 50% inhibition of growth of PS cell line - P388 lymphocytic leukemia; conditions: Mus musculus, read-out: ED50 (the source's name)
B16 [1] = test: In vivo antitumor activity against B-16 Melanoma after intraperitoneal tumor implantation and then intraperitoneal administration of 75 mg/kg of dose; format: functional, Mus musculus
Procedure, shortened: (§1)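 B-16 melanoma was implanted intraperitoneally and dosed per NCI protocols. Intraperitoneal treatment began 24 h after implant and was given once daily on days 1-9. Activity was expressed as % T/C, with T/C ≥ 125% taken as statistically significant.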

B16 [2] = test: In vivo antitumor activity against B-16 Melanoma after intraperitoneal tumor implantation and then intraperitoneal administration of 100 mg/kg of dose; format: functional, Mus musculus; procedure, shortened: as §1
M2R = test: In vitro effective dose that causes 50% inhibition of growth of M2R cell line - amelanotic melanoma; format: functional; conditions: Mus musculus, in the assay text read “melanotic melanoma” for “amelanotic melanoma”, read-out: ED50 (the source's name)
Procedure, shortened: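 1 × 10^4 cells seeded in a 1:1 DMEM/Ham's F-12 medium with 1.2 g/L NaHCO3, 15 mM HEPES and 10% fetal bovine serum, at 37 °C in 5% CO2. After 24 h, the medium was replaced with fresh medium holding the test agent at various concentrations. Growth was followed for at least 3 more days by trypsinizing and Coulter counting. Net cell increase was expressed as % of control when controls had grown 8-fold.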

B16 [3] = test: In vivo antitumor activity against B-16 Melanoma after intraperitoneal tumor implantation and then intraperitoneal administration of 150 mg/kg of dose; format: functional, Mus musculus; procedure, shortened: as §1
A2 (Mus musculus) = test: In vitro effective dose that causes 50% inhibition of growth of A2 cell line - amelanotic melanoma; conditions: read-out: ED50 (the source's name)

Row | EC50 (KB) | EC50 (PS) | EC50 (A2 (Mus musculus)) | Compound | T/C (B16 [1]) | T/C (B16 [2]) | EC50 (M2R) | T/C (B16 [3])
1 | 300 µM | 300 µM | > 100 µM | NC(CCCNc1cccc(O)c1)C(=O)O (stereo unspecified) | 104% | 87% | > 100 µM | 82%
2 | 120 µM | 9.5 µM | 22 µM | NC(CCCNc1ccc(O)cc1)C(=O)O (stereo unspecified) | 122% | 98% | 13 µM | 106%
3 | 140 µM | 32 µM | 54 µM | NC(CNc1ccc(O)cc1)C(=O)O (stereo unspecified) | 111% | 103% | 24 µM | 101%
